Laboratory results reported in PubChem BioAssay AID1136 (Sanford-Burnham Center for Chemical Genomics, 2008).
Out of some 200,000 compounds screened, fewer than 10 were called active.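 Rule for the calls: active = activation factor at least 2 at 20 µM; inactive = the rest.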 Not all results are given here.

Biological target: Alkaline phosphatase, tissue-nonspecific isozyme (Homo sapiens) (UniProt P05186)
Test: TNAP activators at high phosphate acceptor level, primary screen, biochemical, luminescence, uHTS (AID 1136)
Settings: purified TNAP, CDP-star luminescence, 1 M DEA, 30 min; at 20 µM; hits give high values; 0 = EDTA background, 1 = DMSO-only activity
In short: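 Test system – human TNAP · Doses – 20 µM single point · Incubation – 30 min, room temperature · Signal – luminescent substrate turnover signal · Read-out basis – activation factor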

Sequence of Alkaline phosphatase, tissue-nonspecific isozyme (Homo sapiens) (P05186 whole entry, looked up): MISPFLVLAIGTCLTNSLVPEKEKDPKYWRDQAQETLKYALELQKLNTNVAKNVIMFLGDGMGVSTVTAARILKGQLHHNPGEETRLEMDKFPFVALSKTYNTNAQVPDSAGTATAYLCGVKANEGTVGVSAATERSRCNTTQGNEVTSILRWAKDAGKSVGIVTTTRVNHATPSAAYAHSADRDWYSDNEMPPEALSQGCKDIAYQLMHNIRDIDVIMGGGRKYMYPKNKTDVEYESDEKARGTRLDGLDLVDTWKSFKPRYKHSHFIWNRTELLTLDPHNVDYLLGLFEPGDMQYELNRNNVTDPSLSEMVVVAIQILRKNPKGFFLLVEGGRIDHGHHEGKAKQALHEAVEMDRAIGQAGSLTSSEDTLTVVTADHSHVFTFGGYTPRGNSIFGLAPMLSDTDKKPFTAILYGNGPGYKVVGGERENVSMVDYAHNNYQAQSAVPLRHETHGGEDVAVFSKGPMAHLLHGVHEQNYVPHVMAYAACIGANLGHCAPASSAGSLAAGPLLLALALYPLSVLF

Activation factor, inactive:
CCCCC(=O)NCc1ccc(F)cc1 1.1
COc1cc(OC)cc(-c2nnc(SCC(=O)Nc3ccc(C(=O)O)cc3)s2)c1 1
CCOc1c2ccc(C(=O)NC3CCCc4ccccc43)cc2nn1CC (stereo not drawn) 1
CC(Oc1cccc(NC(=O)c2cccs2)c1)C(=O)c1ccccc1 (stereo not drawn) 1
COc1ccc(C(=O)NC(=S)Nc2ccc(Cl)cn2)cc1OC 1.1
CCOc1ccc(N2C(=O)CN(c3cccc4ccccc34)C2=S)cc1 1.1
CCc1ccc(CN(C)Cc2nc(Cc3ccccc3)no2)nc1 1.1
CN(C)c1ccc(/C=N\S(=O)(=O)c2ccccc2)cc1 1
CCCC(=O)n1nc(NCc2ccc(OC)cc2)nc1NCc1ccc(OC)cc1 1
O=C(Nc1ccc(C(=O)O)cc1)/C(=C/c1ccc([N+](=O)[O-])cc1)NC(=O)c1ccccc1 1
O=C(COC(=O)CCCSc1nc2ccccc2[nH]1)Nc1ccc(Oc2ccccc2)cc1 1.1
Cc1cccc(NC(=O)CN2C(=O)c3ccccc3C2=O)c1C 1
CCCCN(CC)CCCNC(=O)c1ccc(CSc2nc3ccncc3[nH]2)cc1 1
Cc1cccc(NC(=O)/C=C/c2ccc3c(c2)OCO3)n1 1
Cc1nn(C)cc1C(=O)Nc1ccccc1Br 1
COc1ccc(C(=O)CSc2nc(C)cc(C)n2)cc1[N+](=O)[O-] 1
Cc1ccc(S(=O)(=O)NNC(=O)Nc2cccc3ccccc23)cc1 1
Cc1nc2sc3c(c2c(=O)n1NC(=O)CCl)CCCC3 1
Clc1ccc(CN2CCN(/N=C/c3cccnc3)CC2)cc1 1
COC(=O)CC1=NN(c2ccccc2)C(=O)C1 1
O=C(CSCC(=O)Nc1cccc([N+](=O)[O-])c1)Nc1ccccc1 1
CCn1c(COc2ccccc2)nnc1SCC(=O)NCc1ccco1 1
COc1ccccc1C(=O)Nn1c(-c2cccs2)nc2ccccc2c1=O 1
CCN(CC)c1ccc2c(Nc3ccccc3)c(C=O)c(=O)oc2c1 1
NC1=C([N+](=O)[O-])C(c2ccccc2)C2=C(CCCC2=O)O1 (stereo not drawn) 1
COc1ccc(OC)c(C2C3=C(N=c4s/c(=C\c5cccc(O)c5)c(=O)n42)c2ccccc2CC3)c1 (stereo not drawn) 0.9
C=CCOC(=O)C1=C[C@@H](c2ccccc2)C[C@@H](OCc2ccc(CO)cc2)O1 1.1
O=c1cc(CO)oc(C(Nc2cccc([N+](=O)[O-])c2)c2ccccn2)c1O (stereo not drawn) 1
CC(=O)N1C(C)c2ccccc2C(C)(C)CC12CCCCC2 (stereo not drawn) 1
Cc1cccc(N2CCN(c3ccc(C(N)=O)cc3[N+](=O)[O-])CC2)c1C 1
CCN(CC)C(=O)C(=O)c1cn(CC(=O)NCc2ccc3c(c2)OCO3)c2ccccc12 1
O=C(CCNC(=O)c1ccc([N+](=O)[O-])cc1)Nc1ccccc1N1CCOCC1 1
COc1cccc(CC2(CO)CCN(Cc3cnc(-c4cccc(C)c4)nc3)CC2)c1 1.1
COc1ccc(NC(=O)c2sc(N)nc2-c2ccccc2)cc1 1
Cc1cc([N+](=O)[O-])nn1CC(=O)Nc1ccc(Cc2ccncc2)cc1 1
COC(=O)c1ccc(-n2cnc3ccccc32)nc1 1
CCCc1c(C)nc2c(Br)cccc2c1Cl 1
C=CCN1C(=O)C(Cc2ccc(OCC)cc2)SC1=Nc1ccc(C(=O)O)cc1 (stereo not drawn) 1
COc1ccccc1NC(=O)C1=C(C)Nc2nc3ccccc3n2C1c1cccs1 (stereo not drawn) 1
Cc1ccc(CNC(=O)c2ccccc2CCc2ccccc2)cc1 1.1
Cc1nc2c(C(=O)NCc3cccs3)cnn2c(C)c1Cc1ccc(F)cc1 1
CCOC(=O)C1=NOC(Cn2cc(C(C)=O)c(=O)[nH]c2=O)C1 (stereo not drawn) 1
CN1CCN(c2ccc(NC(=O)c3ccc4c(c3)OCCO4)cc2Cl)CC1 1.1
COc1ccc(C)cc1NC(=O)NCc1ccccn1 1
COc1cc([N+](=O)[O-])ccc1NC(=O)CN1CCCC1 1
C/C(=N/OC(=O)c1cccc(C(F)(F)F)c1)c1cnccn1 1
O=C(NCCc1ccccc1)C1CCC(Cn2c(=O)c3ccccc3n(Cc3cccnc3)c2=O)CC1 (stereo not drawn) 0.9
CC(=O)c1cccc(NC(=O)[C@@H](NC(N)=O)C(C)C)c1 1
CCN(c1ccc(NC(=O)COC(=O)CCc2nc3ccccc3n2-c2ccccc2)cc1)C(C)C 1
C/C(=N/NC(=O)CCc1ccccc1)c1ccco1 1
O=C(c1ccc(Cl)c([N+](=O)[O-])c1)N1CCN(c2ccccc2)CC1 1
O=C(CNC(c1ccccc1)c1ccccc1)Nc1ccc(F)cc1 1
C=CS(=O)c1sc(Cl)c(N2CCOCC2)c1[N+](=O)[O-] (stereo not drawn) 1
Cc1ccc(S(=O)(=O)NC(=O)COc2ccccc2C)cc1 1
Cc1cc(C)c(S(=O)(=O)N2CCOCC2)cc1C 1
CCOC(=O)C(NC(C)=O)C(=O)Nc1ccc(OC)cc1 (stereo not drawn) 1.1
Cc1cc(/C=C2/NC(=O)NC2=O)c(C)n1-c1cccnc1 1.1
O=C(O)c1ccc2c3c(cccc13)C(=O)N(OS(=O)(=O)c1ccccc1)C2=O 1
CC(=O)N1CCc2cc(Br)cc(S(=O)(=O)CCC(=O)Nc3c(C)n(C)n(-c4ccccc4)c3=O)c21 1
Cc1cc(C)n(-c2ccc(C(=O)O)cc2[N+](=O)[O-])n1 1
CCOC(=O)COc1cc(O)c2c(=O)cc(-c3ccccc3)oc2c1 1
COc1ccc(C)cc1NC(=O)CSc1nnc(CC(=O)Nc2ccccc2F)n1C 1.1
Cc1ccc(CN2CCN(/N=C/c3cccnc3)CC2)c(C)c1 1
